The results in this text go back to ChEMBL document CHEMBL4177626, “Synthesis and anti-HCV activity of a series of β-d-2'-deoxy-2'-dibromo nucleosides and their corresponding phosphoramidate prodrugs” (Bioorg Med Chem Lett, 2017).

Activity calls are given as the source filed them. The calls are words filed in the database; no cut-off is given here.

One series has as its system Huh-7. Description: Cytotoxicity against human HuH7 cells assessed as reduction in cell viability by MTT assay. It is filed as cell-based.
Series [1] in a line: (§1) Cytotoxicity against human PBMC assessed as reduction in cell viability after 6 days by trypan blue exclusion assay. It is filed as cell-based. The note with it: PBMC.
A further series concerns Hepatitis C virus. Description: Antiviral activity against HCV genotype 1b infected in human HuH7 cells assessed as inhibition of viral RNA replication after 5 days by RT-PCR method. It is filed as functional, organism-based, Hepacivirus hominis. The note with it: Huh-7, 120 h. The essentials:
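Subgenomic HCV genotype 1b replicon in Huh-7 cells. Inhibition of replicon RNA replication was measured by extracting and amplifying HCV RNA. Cellular ribosomal RNA was extracted and amplified at the same time, as a parallel cytotoxicity read-out.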

Series [2] in a line: (§2) Cytotoxicity against human CEM cells assessed as reduction in cell viability after 6 days by trypan blue exclusion assay. It is filed as cell-based, CCRF-CEM. The note with it: CEM cells.
A short description of series [3]: (§3) Cytotoxicity against African green monkey Vero cells assessed as reduction in cell viability after 6 days by trypan blue exclusion assay. It is filed as cell-based. As to conditions: chlorocebus sabaeus, Vero cells.
In a further series the test system is Norovirus. Description: Antiviral activity against Norovirus up to 10 uM. It is filed as functional, organism-based.
For series [4], the system named is Respiratory syncytial virus. Description: Antiviral activity against Respiratory syncytial virus up to 10 uM. It is filed as functional, organism-based.
The next series relates to PBMC. The description is as §1. It is filed as cell-based. The note with it: pbmc, 144 h.
The subject of another series is Ebolavirus. Description: Antiviral activity against Ebolavirus up to 10 uM. It is filed as functional.
Series [5] deals with Human immunodeficiency virus. Description: Antiviral activity against Human immunodeficiency virus up to 10 uM. It is filed as functional, organism-based.
Another series relates to West Nile virus. Description: Antiviral activity against West Nile virus up to 10 uM. It is filed as functional, organism-based.
Another series concerns CCRF-CEM. The description is as §2. It is filed as cell-based. The note with it: ccrf-cem, 144 h.
A further series has as its system Chikungunya virus. Description: Antiviral activity against Chikungunya virus up to 10 uM. It is filed as functional, organism-based.
In the next series the test system is Dengue virus. Description: Antiviral activity against Dengue virus up to 10 uM. It is filed as functional, organism-based.
Series [6] has as its system unidentified influenza virus. Description: Antiviral activity against Influenza virus up to 10 uM. It is filed as functional, organism-based.
In the next series the test system is Vero. The series is described as §3. The note with it: chlorocebus sabaeus, vero, 144 h. It is filed as cell-based.

Usually CC50 stands for the concentration giving 50% cytotoxicity. A word on the EC50: it is the concentration at which the effect is half-maximal. One may read the EC90 as the concentration at which the effect reaches the 90% level. As to `CC(C)OC(=O)[C@H](C)N[P@](=O)(OC[C@H]1O[C@@H](n2ccc(=O)[nH]c2=O)[C@](C)(F)[C@@H]1O)Oc1ccccc1` [SOFOSBUVIR], the CC50 with Huh-7 is > 10 µM. In addition, the CC50 at 144 h in series [1], in [2] and in series [3] was > 100 µM throughout. Moreover, the EC50 in the series on Hepatitis C virus came out at 0.2 µM. In the series on Hepatitis C virus, the EC90 was determined as 0.5 µM.
In the case of `CC(C)OC(=O)[C@H](C)N[P@](=O)(OC[C@H]1O[C@@H](n2ccc(N)nc2=O)C(Br)(Br)[C@@H]1O)Oc1ccccc1`, the result (with Norovirus; in series [4]; in the series with Ebolavirus; in [5]; in the series with West Nile virus; with Chikungunya virus) was inactive. Also, the result (in the series with Dengue virus; in series [6]) was inactive. In addition, the CC50 in the series on Huh-7 is > 10 µM; in the series on PBMC, > 100 µM; in the series on CCRF-CEM, 73 µM; in the series on Vero, > 100 µM. Besides, the half-maximal effective concentration (EC50) in the series with Hepatitis C virus is > 10 µM. Besides, the EC90 in the series on Hepatitis C virus is > 10 µM.
On to `O=c1ccn([C@@H]2O[C@H](CO)C(O)C2(Br)Br)c(=O)[nH]1` (single isomer, unassigned), for which the outcome (in the series on Norovirus; in series [4]; in the series on Ebolavirus; in [5]; in the series with West Nile virus; in the series on Chikungunya virus) was inactive. Besides, the result (with Dengue virus; in series [6]) was inactive. Besides, the cytotoxic concentration (CC50) is > 33 µM in the series with Huh-7, > 100 µM in the series on PBMC, > 100 µM in the series with CCRF-CEM and > 100 µM with Vero. Moreover, the EC50 in the series on Hepatitis C virus was > 33 µM. In the series on Hepatitis C virus, the EC90 was > 33 µM.
For the compound `CC(C)OC(=O)[C@H](C)N[P@](=O)(OC[C@H]1O[C@@H](n2cnc3c(N)ncnc32)C(Br)(Br)[C@@H]1O)Oc1ccccc1`, the outcome (in the series with Norovirus; in series [4]; in the series on Ebolavirus; in series [5]; in the series with West Nile virus; in the series on Chikungunya virus) was inactive. In addition, the outcome (with Dengue virus; in [6]) was inactive. For the same compound, the CC50 in the series on Huh-7 is > 10 µM; with PBMC, 57 µM; in the series on CCRF-CEM, 33 µM; in the series with Vero, 60 µM. Besides, in the series with Hepatitis C virus, the EC50 is > 10 µM.
With `CC(C)OC(=O)[C@H](C)N[P@](=O)(OC[C@H]1O[C@@H](n2ccc(=O)[nH]c2=O)C(Br)(Br)[C@@H]1O)Oc1ccccc1`, the outcome (in the series with Norovirus; in [4]; in the series with Ebolavirus; in series [5]; in the series on West Nile virus; in the series with Chikungunya virus) was inactive. Moreover, the result (in the series on Dengue virus; in [6]) was inactive. Moreover, the CC50 in the series on Huh-7 was > 10 µM; with PBMC, > 100 µM; in the series with CCRF-CEM, 95 µM; in the series with Vero, > 100 µM. Besides, the 50% effective concentration (EC50) in the series on Hepatitis C virus amounted to 1.5 µM. Also, the EC90 with Hepatitis C virus was 2.7 µM.
Consider `CC(C)OC(=O)[C@H](C)N[P@](=O)(OC[C@H]1O[C@@H](n2cnc3c(=O)[nH]c(N)nc32)C(Br)(Br)[C@@H]1O)Oc1ccccc1`, for which the result (in the series on Norovirus; in series [4]; in the series with Ebolavirus; in series [5]; with West Nile virus; in the series with Chikungunya virus) was inactive. The outcome (in the series with Dengue virus; in series [6]) was inactive. Further, the CC50 was > 10 µM in the series on Huh-7, > 100 µM in the series with PBMC, 34 µM in the series with CCRF-CEM and > 100 µM in the series with Vero. Moreover, the EC50 in the series on Hepatitis C virus was > 10 µM.
For the compound `Nc1ccn([C@@H]2O[C@H](CO)C(O)C2(Br)Br)c(=O)n1` (single isomer, unassigned), the outcome (with Norovirus; in series [4]; in the series with Ebolavirus; in [5]; in the series on West Nile virus; with Chikungunya virus) was inactive. In addition, the outcome (in the series with Dengue virus; in series [6]) was inactive. Further, the CC50 was > 10 µM in the series on Huh-7, > 100 µM in the series with PBMC, 82 µM in the series with CCRF-CEM and > 100 µM with Vero. In addition, the EC50 in the series on Hepatitis C virus is > 10 µM.
For `Nc1nc2c(ncn2[C@@H]2O[C@H](CO)C(O)C2(Br)Br)c(=O)[nH]1` (single isomer, unassigned), the result (in the series on Norovirus; in series [4]; in the series with Ebolavirus; in series [5]; with West Nile virus; in the series on Chikungunya virus) was inactive. Also, the result (in the series with Dengue virus; in series [6]) was inactive. In addition, the CC50 in the series on Huh-7 was > 10 µM; in the series on PBMC it was > 100 µM; with CCRF-CEM, > 100 µM; in the series on Vero, > 100 µM. The EC50 in the series with Hepatitis C virus is > 10 µM. Also, the concentration for an effect of 90% (EC90) with Hepatitis C virus was > 10 µM.
For `Nc1ncnc2c1ncn2[C@@H]1O[C@H](CO)C(O)C1(Br)Br` (single isomer, unassigned), the result (in the series with Norovirus; in [4]; with Ebolavirus; in [5]; in the series with West Nile virus; with Chikungunya virus) was inactive. Also, the result (with Dengue virus; in series [6]) was inactive. For the same compound, the half-maximal cytotoxic concentration (CC50) is > 10 µM with Huh-7, > 100 µM in the series with PBMC, > 100 µM in the series with CCRF-CEM and > 100 µM with Vero. Moreover, the 50% effective concentration (EC50) in the series on Hepatitis C virus is > 10 µM. Also, the EC90 in the series with Hepatitis C virus is > 10 µM.
